Like-named read-outs stand apart in the source and are kept apart here. Each block holds one compound with its values, some of them ahead of it.
How the values were obtained:
ABCG2 p.Q141K variant = format: in vivo, human; details: rosuvastatin 10 mg
Outline: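 Open-label fixed-sequence crossover in 11 healthy non-smoking adults aged 18–64. Single oral rosuvastatin 10 mg given after an overnight fast, with fasting continued 4 h. Heparinised venous plasma was stored at −70°C and analysed by LC–MS. ABCG2 c.421C>A was genotyped blind by PCR and Sanger sequencing. Nine CC and two CA subjects were compared at T = 0 h and by noncompartmental PK, using log-transformed geometric means and unpaired t-tests.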

[1] = format: in vivo, human; details: for Effect of eltrombopag administration on plasma concentrations (in words): eltrombopag 75 mg daily for 5 days
[2] = both, human, plasma, oral, 10 mg
[3] = human, in vivo, listed as rosuvastatin
[4] = rosuvastatin + eltrombopag arm, geometric mean (90% CI)
[5] = rosuvastatin alone arm, geometric mean (90% CI)

Compound: CC(C)c1nc(N(C)S(C)(=O)=O)nc(-c2ccc(F)cc2)c1/C=C/[C@@H](O)C[C@@H](O)CC(=O)O [Rosuvastatin, reference compound]
AUC0–4, fold higher in p.Q141K variant vs reference allele (ABCG2 p.Q141K variant): 2.9 fold
AUC0–INF, fold higher in p.Q141K variant vs reference allele (ABCG2 p.Q141K variant): 2.6 fold
Cmax, fold higher in p.Q141K variant vs reference allele (ABCG2 p.Q141K variant): 2.4 fold
AUC(0-inf) ([1]; both, human, plasma, oral): 0.116 µg·h/mL
CL/F ([1]; both, human, plasma, oral): 1.18 L/h/kg
Cmax ([1]; both, human, plasma, oral): 10.9 ng/mL
half-life ([1]; both, human, plasma, oral): 8.8 h
AUC(0-inf) [1, 2]: 0.0691 µg·h/mL
CL/F [1, 2]: 1.96 L/h/kg
Cmax [1, 2]: 5.4 ng/mL
half-life [1, 2]: 10.4 h
AUC(0-t) ([1]; both, human, plasma, oral, 10 mg, AUC0−4, rosuvastatin alone arm, geometric mean (90% CI)): 0.0118 µg·h/mL
AUC(0-t) ([1]; both, human, plasma, oral, AUC0−4, rosuvastatin + eltrombopag arm, geometric mean (90% CI)): 0.025 µg·h/mL
AUC0−4, geometric mean ratio (90% CI) of rosuvastatin + eltrombopag arm to rosuvastatin alone arm ([1]; human, in vivo): 2.12 (1.71–2.62); P = 0.002
AUC0−INF, geometric mean ratio (90% CI) of rosuvastatin + eltrombopag arm to rosuvastatin alone arm ([1]; human, in vivo): 1.80 (1.49–2.17); P = 0.002
CL/F/kg, geometric mean ratio (90% CI) of rosuvastatin + eltrombopag arm to rosuvastatin alone arm ([1]; human, in vivo): 0.56 (0.46–0.67); P = 0.02
Cmax, geometric mean ratio (90% CI) of rosuvastatin + eltrombopag arm to rosuvastatin alone arm ([1]; human, in vivo): 2.01 (1.59–2.53); P = 0.002
T1/2, geometric mean ratio (90% CI) of rosuvastatin + eltrombopag arm to rosuvastatin alone arm ([1]; human, in vivo): 0.88 (0.78–0.99); P = 0.13
V/F/kg, geometric mean ratio (90% CI) of rosuvastatin + eltrombopag arm to rosuvastatin alone arm ([1]; human, in vivo): 0.49 (0.38–0.63); P = 0.004
AUC0−4, geometric mean ratio (90% CI) of rosuvastatin + eltrombopag arm to rosuvastatin alone arm [1, 3]: 2.1
AUC0−INF, geometric mean ratio (90% CI) of rosuvastatin + eltrombopag arm to rosuvastatin alone arm [1, 3]: 1.8
Cmax, geometric mean ratio (90% CI) of rosuvastatin + eltrombopag arm to rosuvastatin alone arm [1, 3]: twofold
Tmax ([1]; rosuvastatin + eltrombopag arm): 4 (3.5–5) h
V/F/kg [1, 4]: 14.9 (11.5–17.8) L/kg
V/F/kg ([1]; rosuvastatin + eltrombopag arm, geometric mean (90% CI), listed as rosuvastatin): 14.9 L/kg
Tmax ([1]; rosuvastatin alone arm): 5 (1.5–5) h
V/F/kg [1, 5]: 29.3 (22.8–37.7) L/kg
V/F/kg ([1]; rosuvastatin alone arm, geometric mean (90% CI), listed as rosuvastatin): 29.3 L/kg

Effect of eltrombopag administration on plasma concentrations (in words) [1]: no effect
AUC0−24, geometric mean ratio (90% CI) of rosuvastatin + eltrombopag arm to rosuvastatin alone arm ([1]; human, in vivo): 0.96 (0.88–1.04); P = 0.50
C0, geometric mean ratio (90% CI) of rosuvastatin + eltrombopag arm to rosuvastatin alone arm ([1]; human, in vivo): 0.90 (0.83–0.98); P = 0.05
Cmax, geometric mean ratio (90% CI) of rosuvastatin + eltrombopag arm to rosuvastatin alone arm ([1]; human, in vivo): 0.95 (0.88–1.03); P = 0.33
AUC0−24 [1, 4]: 16.2 (14.2–18.4) nM*h
C0 [1, 4]: 0.74 nM
Cmax [1, 4]: 0.89 nM
AUC0−24 [1, 5]: 16.9 (15.3–18.6) nM*h
C0 [1, 5]: 0.81 nM
Cmax [1, 5]: 0.93 nM
Compound: Coproporphyrin-I [CP‐I]

Effect of eltrombopag administration on plasma concentrations (in words) [1]: no effect
AUC0−24, geometric mean ratio (90% CI) of rosuvastatin + eltrombopag arm to rosuvastatin alone arm ([1]; human, in vivo): 0.93 (0.80–1.08); P = 0.44
C0, geometric mean ratio (90% CI) of rosuvastatin + eltrombopag arm to rosuvastatin alone arm ([1]; human, in vivo): 0.75 (0.64–0.88); P = 0.01
Cmax, geometric mean ratio (90% CI) of rosuvastatin + eltrombopag arm to rosuvastatin alone arm ([1]; human, in vivo): 0.83 (0.70–0.98); P = 0.08
AUC0−24 [1, 4]: 1.70 (1.46–1.99) nM*h
C0 [1, 4]: 0.09 nM
Cmax [1, 4]: 0.11 nM
AUC0−24 [1, 5]: 1.83 (1.60–2.09) nM*h
C0 [1, 5]: 0.12 nM
Cmax [1, 5]: 0.13 nM
Compound: Coproporphyrin-III [CP‐III]

Source: article PMC12166265 (Clinical Pharmacology and Therapeutics, 2025)
